Results from ChEMBL document CHEMBL1144570, “C6-(N,N-butyl-methyl-heptanamide) derivatives of estrone and estradiol as inhibitors of type 1 17beta-hydroxysteroid dehydrogenase: Chemical synthesis and biological evaluation” (2007).
Calls of active or inactive are those of the source. The calls are words filed in the database; no cut-off is given here.

Molecular target: T1, 17-beta-hydroxysteroid dehydrogenase type 1 (Homo sapiens) (UniProt P14061)
T1 sequence (whole entry): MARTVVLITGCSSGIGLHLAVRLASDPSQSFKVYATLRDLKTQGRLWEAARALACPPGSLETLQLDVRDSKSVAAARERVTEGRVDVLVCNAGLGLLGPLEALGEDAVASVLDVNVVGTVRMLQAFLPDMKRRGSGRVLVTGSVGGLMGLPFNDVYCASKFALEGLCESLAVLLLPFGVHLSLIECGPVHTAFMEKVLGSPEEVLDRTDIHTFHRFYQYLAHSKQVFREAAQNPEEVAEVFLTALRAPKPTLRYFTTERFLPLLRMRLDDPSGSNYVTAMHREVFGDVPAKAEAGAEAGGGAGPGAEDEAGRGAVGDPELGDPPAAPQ
Assay: Inhibition of 17beta-HSD1 over-expressed in intact T47D cells at 10 uM
Format: cell-based
Settings: not given
Method in brief: (§1)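 Intact T-47D cells, which express endogenous type 1 17β-HSD, were seeded at 3×10^4 cells/well in proliferation assay medium. After 48 h, [4-14C]-E1 (60 nM) and inhibitor in ethanol (0.5% v/v) were added in fresh medium for 24 h. Labelled E1 and E2 were extracted and quantified. Values are the mean of two experiments in triplicate, SD < ±5%.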

Row | SMILES | inhibition [%]
1 | CCCCN(C)C(=O)CCCCCC[C@@H]1C[C@@H]2[C@H](CC[C@]3(C)C(=O)CC[C@@H]23)c2ccc(O)cc21 | 92

Tested on: MCF7
Assay: Increase in cell growth of estrogen-starved ER expressing MCF7 cells at 10 nM relative to control after 10 days
Format: functional, Homo sapiens
Settings: not given
Method in brief: (§2)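 Cells were moved to medium with insulin (50 ng/mL) and 5% dextran-coated charcoal-treated FBS to remove estrogens, then seeded at 3000 cells/well. After 48 h, inhibitor dilutions in growth medium were added, with medium replaced every 2 days. Cells were grown 10 days in triplicate. Growth was read with the CellTiter 96 AQueous assay and expressed as % of control (100%).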

Row | SMILES | Activity
2 | C[C@]12CC[C@@H]3c4ccc(O)cc4CC[C@H]3[C@@H]1CC[C@@H]2O [ESTRADIOL] | 1.8

Molecular target: T1, 17-beta-hydroxysteroid dehydrogenase type 1 (Homo sapiens)
Assay: Inhibition of 17beta-HSD1 over-expressed in homogenated HEK293 cells at 0.1 uM
Format: cell-based
Settings: not given
Method in brief: (§3)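 Homogenate of HEK-293 cells overexpressing type 1 17β-HSD. Reductive conversion of E1 (100 nM) to E2 with NADH cofactor. Percent inhibition from one run in triplicate, SD < ±5%.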

Row | SMILES | inhibition [%]
3 | CCCCN(C)C(=O)CCCCCC[C@@H]1C[C@@H]2[C@H](CC[C@]3(C)C(=O)CC[C@@H]23)c2ccc(O)cc21 | 12

Molecular target: T2, 3-keto-steroid reductase/17-beta-hydroxysteroid dehydrogenase 7 (Homo sapiens) (UniProt P56937)
T2 sequence (whole entry): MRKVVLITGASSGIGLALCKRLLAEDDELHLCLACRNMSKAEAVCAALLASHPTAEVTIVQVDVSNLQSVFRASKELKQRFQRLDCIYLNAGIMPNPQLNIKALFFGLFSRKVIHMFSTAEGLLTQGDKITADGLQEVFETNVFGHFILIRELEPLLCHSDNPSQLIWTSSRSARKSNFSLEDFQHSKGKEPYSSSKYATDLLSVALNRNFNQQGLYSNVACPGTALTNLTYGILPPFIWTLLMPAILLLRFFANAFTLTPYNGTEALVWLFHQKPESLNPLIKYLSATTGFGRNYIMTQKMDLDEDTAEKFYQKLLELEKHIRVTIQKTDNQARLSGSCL
Assay: Inhibition of 17beta-HSD7 over-expressed in intact HEK293 cells at 1 uM
Format: cell-based
Settings: not given
Method in brief: (§4)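 Intact transfected HEK-293 cells expressing type 7 17β-HSD. Inhibition of reductive conversion of E1 (60 nM) to E2. One run in triplicate, SD < ±5%.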

Row | SMILES | inhibition [%]
4 | CCCCN(C)C(=O)CCCCCC[C@@H]1C[C@@H]2[C@H](CC[C@]3(C)C(=O)CC[C@@H]23)c2ccc(O)cc21 | 7

Molecular target: T1, 17-beta-hydroxysteroid dehydrogenase type 1 (Homo sapiens)
Assay: Inhibition of 17beta-HSD1 over-expressed in intact HEK293 cells at 0.1 uM
Format: cell-based
Settings: not given
Method in brief: (§5)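 Transfected HEK-293 cells expressing type 1 17β-HSD were plated at 5000 cells/well. Inhibitors were added in ethanol and incubated 24 h. [4-14C]-E1 (60 nM) was then added for 15 min. Labelled E1 and E2 were extracted from the medium and quantified. Values are the mean of five experiments in quadruplicate, SD < ±8%.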

Row | SMILES | inhibition [%]
5 | CCCCN(C)C(=O)CCCCCC[C@@H]1C[C@@H]2[C@H](CC[C@]3(C)C(=O)CC[C@@H]23)c2ccc(O)cc21 | 8

Molecular target: T1, 17-beta-hydroxysteroid dehydrogenase type 1 (Homo sapiens)
Assay: Inhibition of 17beta-HSD1 overexpressed in homogenated HEK293 cells at 1 uM
Format: cell-based
Settings: not given
Method in brief: as §3

Row | SMILES | inhibition [%]
6 | CCCCN(C)C(=O)CCCCCC[C@@H]1C[C@@H]2[C@H](CC[C@]3(C)C(=O)CC[C@@H]23)c2ccc(O)cc21 | 23

Molecular target: T1, 17-beta-hydroxysteroid dehydrogenase type 1 (Homo sapiens)
Assay: Inhibition of 17beta-HSD1 over-expressed in intact T47D cells at 0.1 uM
Format: cell-based
Settings: not given
Method in brief: as §1

Row | SMILES | inhibition [%]
7 | CCCCN(C)C(=O)CCCCCC[C@@H]1C[C@@H]2[C@H](CC[C@]3(C)C(=O)CC[C@@H]23)c2ccc(O)cc21 | 19

Molecular target: T1, 17-beta-hydroxysteroid dehydrogenase type 1 (Homo sapiens)
Assay: Inhibition of 17beta-HSD1 over-expressed in intact T47D cells at 1 uM
Format: cell-based
Settings: not given
Method in brief: as §1

Row | SMILES | inhibition [%]
8 | CCCCN(C)C(=O)CCCCCC[C@@H]1C[C@@H]2[C@H](CC[C@]3(C)C(=O)CC[C@@H]23)c2ccc(O)cc21 | 57

Molecular target: T1, 17-beta-hydroxysteroid dehydrogenase type 1 (Homo sapiens)
Assay: Inhibition of 17beta-HSD1 over-expressed in intact HEK293 cells at 1 uM
Format: cell-based
Settings: not given
Method in brief: as §5

Row | SMILES | inhibition [%]
9 | CCCCN(C)C(=O)CCCCCC[C@@H]1C[C@@H]2[C@H](CC[C@]3(C)C(=O)CC[C@@H]23)c2ccc(O)cc21 | 20

Molecular target: T1, 17-beta-hydroxysteroid dehydrogenase type 1 (Homo sapiens)
Assay: Inhibition of 17beta-HSD1 over-expressed in intact HEK293 cells
Format: cell-based
Settings: not given
Method in brief: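 Transfected HEK-293 cells overexpressing type 1 17β-HSD, plated at 5000 cells/well, given ethanolic inhibitor solutions and incubated 24 h. [4-14C]-E1 (60 nM) then added for 15 min. Labelled E1 and E2 extracted from medium and quantified, giving percent inhibition of E1→E2 reduction at 10, 1 and 0.1 μM. Mean of five experiments in quadruplicate.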

Row | SMILES | Activity
10 | C[C@]12CC[C@@H]3c4ccc(O)cc4C=C[C@H]3[C@@H]1CC[C@@H]2O | inactive
11 | C[C@]12CC[C@@H]3c4ccc(O)cc4C(=O)C[C@H]3[C@@H]1CC[C@@H]2O | inactive
12 | C[C@]12CC[C@@H]3c4ccc(O)cc4[C@H](O)C[C@H]3[C@@H]1CC[C@@H]2O | inactive
13 | C[C@]12CC[C@H]3C(=CCc4cc(O)ccc43)[C@@H]1CC[C@@H]2O | inactive

Molecular target: T3, Very-long-chain 3-oxoacyl-CoA reductase (Homo sapiens) (UniProt Q53GQ0)
T3 sequence (whole entry): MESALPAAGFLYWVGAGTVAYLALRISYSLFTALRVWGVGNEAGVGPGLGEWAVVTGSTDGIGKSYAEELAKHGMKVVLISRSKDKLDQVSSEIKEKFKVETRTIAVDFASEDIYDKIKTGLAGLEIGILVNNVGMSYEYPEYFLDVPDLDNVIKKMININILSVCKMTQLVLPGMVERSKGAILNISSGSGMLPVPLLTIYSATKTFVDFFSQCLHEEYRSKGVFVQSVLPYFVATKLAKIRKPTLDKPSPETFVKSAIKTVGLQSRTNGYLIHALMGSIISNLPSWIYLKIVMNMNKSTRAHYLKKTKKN
Assay: Inhibition of 17beta-HSD12 over-expressed in intact HEK293 cells at 1 uM
Format: cell-based
Settings: not given
Method in brief: (§6)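 Transfected HEK-293 cells expressing type 12 17β-HSD were plated at 1.5×10^5 cells/well. Inhibitor in ethanol plus [4-14C]-E1 (60 nM) were added in fresh medium for 24 h. E1 to E2 conversion was quantified after steroid extraction. Values are the mean of two experiments in triplicate, SD < ±5%.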

Row | SMILES | inhibition [%]
14 | CCCCN(C)C(=O)CCCCCC[C@@H]1C[C@@H]2[C@H](CC[C@]3(C)C(=O)CC[C@@H]23)c2ccc(O)cc21 | 0

Molecular target: T3, Very-long-chain 3-oxoacyl-CoA reductase (Homo sapiens)
Assay: Inhibition of 17beta-HSD12 over-expressed in intact HEK293 cells at 10 uM
Format: cell-based
Settings: not given
Method in brief: as §6

Row | SMILES | inhibition [%]
15 | CCCCN(C)C(=O)CCCCCC[C@@H]1C[C@@H]2[C@H](CC[C@]3(C)C(=O)CC[C@@H]23)c2ccc(O)cc21 | 40

Molecular target: T2, 3-keto-steroid reductase/17-beta-hydroxysteroid dehydrogenase 7 (Homo sapiens)
Assay: Inhibition of 17beta-HSD7 over-expressed in intact HEK293 cells at 10 uM
Format: cell-based
Settings: not given
Method in brief: as §4

Row | SMILES | inhibition [%]
16 | CCCCN(C)C(=O)CCCCCC[C@@H]1C[C@@H]2[C@H](CC[C@]3(C)C(=O)CC[C@@H]23)c2ccc(O)cc21 | 31

Tested on: MCF7
Assay: Decrease in cell growth of estrogen-starved ER expressing MCF7 cells at 1 uM relative to control after 10 days
Format: functional, cell-based
Settings: Homo sapiens
Method in brief: as §2

Row | SMILES | Activity
17 | CCCCN(C)C(=O)CCCCCC[C@@H]1C[C@@H]2[C@H](CC[C@]3(C)C(=O)CC[C@@H]23)c2ccc(O)cc21 | Active

Molecular target: T1, 17-beta-hydroxysteroid dehydrogenase type 1 (Homo sapiens)
Assay: Inhibition of 17beta-HSD1 over-expressed in intact HEK293 cells at 10 uM
Format: cell-based
Settings: not given
Method in brief: as §5

Row | SMILES | inhibition [%]
18 | CCCCN(C)C(=O)CCCCCC[C@@H]1C[C@@H]2[C@H](CC[C@]3(C)C(=O)CC[C@@H]23)c2ccc(O)cc21 | 31

Tested on: T47D
Assay: Increase in cell growth of estrogen-starved ER expressing T47D cells at 10 nM relative to control after 10 days
Format: functional, Homo sapiens
Settings: not given
Method in brief: as §2

Row | SMILES | Activity
19 | C[C@]12CC[C@@H]3c4ccc(O)cc4CC[C@H]3[C@@H]1CC[C@@H]2O [ESTRADIOL] | 3
